Only a selection was taken, and hits are over-represented in it overall.
Insulin prom act: activators of insulin promoter-driven GFP, primary screen, imaging, TRM-6 cells (human fetal islet line), eGFP reporter, cell count; plate-scaled: unstimulated 0, stimulated control 100; activation, % at 2 µM; 130,000 tested, 0.81% active; AID 1296, 2008;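 active = activation at 2 µM above a set limit, confirmed on inspection of the cell images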;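 note: share of cells whose green reporter signal exceeds an intensity cutoff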
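System – TRM-6 insulin promoter–eGFP reporter cells · Probe or stimulus – 0.75 µM tamoxifen as reporter inducer · Dosing – single-point 2 µM compound dose · Incubation – tamoxifen pre-incubation 15 h overnight, then compound exposure 48 h at 37 °C · Measured by – fixed-cell fluorescence microscopy, eGFP plus Hoechst · Evaluation – percent GFP-positive cells normalized to per-plate controls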
* hit, by the source's call; [ ] = dose if it differs, or a comment.

SMILES | Insulin prom act
Cc1ccc(CS(=O)(=O)Cc2ccc(C(=O)NCc3cccs3)o2)cc1 | -6
CCN1/C(=C\c2ccc3cc(C)ccc3[n+]2CC)Sc2cc(C)c(C)cc21 | 413*
O=C(/C=C/c1ccc([N+](=O)[O-])s1)N1CCCCC1 | 328*
CCN(C(=O)c1ccco1)c1nnc(-c2ccc(OC)cc2)s1 | 0
CC(C)COC(=O)Nc1nnc(SCCOc2ccccc2)s1 | -7
CCC(CC)C(=O)Nc1cccc(C(=O)Nc2nccs2)c1 | 76*
O=C(CCCCCN1C(=O)CCC1=O)Nc1ccc2c(c1)OCO2 | 475*
C=CCn1c(C(CC(C)C)CC(C)O)n[nH]c1=S (configuration not stated) | -100
COc1cccc(NC(=O)COc2ccc(N3CC(C(=O)NCC(C)C)CC3=O)cc2)c1 (configuration not stated) | 202
COc1cc2c(cc1NC(=O)c1cncc(Br)c1)oc1ccccc12 | 444*
CCN(CC)S(=O)(=O)c1cccc(C(=O)NC(Cc2c[nH]c3ccccc23)c2nnc3n2CCCCC3)c1 (configuration not stated) | 3
CCOc1ccc(NC(=O)CCNS(=O)(=O)c2ccc3c(c2)c(=O)n(C)c(=O)n3C)cc1 | -9
CCOC(=O)c1cccc(NC(=O)CSc2nnc(-c3cccnc3)n2CC)c1 | 81*
O=C(Nc1ccc(Cl)cc1C(=O)N1CCOCC1)c1cccc([N+](=O)[O-])c1 | 7
Cc1ccc(C)c(OC(=O)c2cncc(Br)c2)c1 | 0
C=CCNC(=O)CN(c1cccc(Br)c1)S(C)(=O)=O | 3
O=C1NC(=NCc2ccccc2)S/C1=C/c1ccc(O)cc1 | 159
COc1ccccc1N1CCN(C(CNS(=O)(=O)c2ccc(C)cc2)c2cccnc2)CC1 (configuration not stated) | 76*
O=[N+]([O-])c1cccc(/C=N/Nc2nc(N3CCCCC3)nc(N3CCCCC3)n2)c1 | -71
CCCNC(=O)c1sc2c(c1C(=O)Nc1ccccn1)CCCC2 | 146
OCC[C@H]1C[C@H](O)[C@@H](O)[C@@]2(CCCCO2)O1 | 0
Cc1cc(SCC(=O)c2cc(C)n(C)c2C)nc2ccccc12 | 0
CC(=O)c1sc(NC(=O)COc2ccc(Cl)cc2Cl)nc1C | 290*
O=C(c1cn(-c2ccccc2)nc1-c1cccs1)N1CCN(c2ccc(F)cc2)CC1 | 3
O=C(CCN1CCN(S(=O)(=O)c2ccc(Br)cc2)CC1)Nc1ccccc1F | 0
SMILES | Insulin prom act
Cn1c(CNC(=O)c2ccc(F)cc2)nc2ccccc21 | 0
CNC(=O)c1nnsc1S(=O)(=O)c1ccc(Cl)cc1 | 754*
Cc1cc(NC(=O)COC(=O)COc2ccc(C(=O)c3ccccc3)cc2)no1 | -8
C/C(=N/N=C1/NC(=O)CC(C(=O)Nc2ccccc2)S1)c1cccs1 (configuration not stated) | 3
COc1ccc(NC(=O)C2CCCN2S(=O)(=O)c2ccc(C)cc2)cc1 (configuration not stated) | 0
O=C(NC(C(=O)c1ccccc1)N1CCCCC1)c1ccccc1 (configuration not stated) | 9
CCOC(=O)c1[nH]c2ccc(OCC)cc2c1CCCN1C(=O)c2ccccc2C1=O | 6
CCOC(=O)C(CC)Sc1nnc(COc2ccc(C)cc2)n1-c1ccccc1 (configuration not stated) | 131
COc1cccc(NC(=O)CCc2nc(-c3ccccc3F)no2)c1 | 0
CCOc1ccc(N2C(=O)CC(N3CC(C)OC(C)C3)C2=O)cc1 (configuration not stated) | 0
CCN1/C(=C/c2ccc3cc(C)ccc3[n+]2CC)Sc2cc(C)ccc21 | 614*
CC1Cc2ccccc2N1C(=O)CSc1nnc(-c2ccc(S(=O)(=O)N3CCOCC3)cc2)n1C (configuration not stated) | 128
COc1cc(/C=N/Nc2snc(SC)c2C#N)ccc1O | 2
O=S(=O)(c1ccc(Br)s1)N1CCN(c2ccccc2)CC1 | 575*
CCOc1cc(C)c(-c2onc(C(F)(F)F)c2-c2csc(C)n2)c(O)c1 | -9
COC(=O)c1c(CSc2ccc(C)c(C)c2)noc1C(=O)NCc1ccc(OC)cc1 | 9
COc1ccc(-c2c(C)nn(-c3ccccc3)c2N)cc1 | 0
Cn1c(SCC2CCCO2)nnc1-c1ccc([N+](=O)[O-])cc1 (configuration not stated) | 0
CCOC(=O)NC(=S)Nc1c(C)n(C)n(-c2ccccc2)c1=O | 0
NC(=O)C1CCN(C(=O)COc2ccc(S(=O)(=O)NCc3ccccc3)cc2Cl)CC1 | -4
CCCn1nc2cc(C(=O)NCCc3cccs3)ccc2c1OCC | 9
COc1ccc(-n2cnc3c(cnn3CCC#N)c2=N)cc1 | 0
Cc1ccccc1CN1CCN(S(C)(=O)=O)CC1 | 444*
COc1cccc(NC(=O)C2C3C=CC4(O3)C2C(=O)N(C2CC2)C4C(=O)NC2CCCCC2C)c1 (configuration not stated) | 810*
CSc1nccc(-c2nn(-c3ccc(C)cc3)ccc2=O)n1 | -8
SMILES | Insulin prom act
COc1ccccc1N(CC(=O)Nc1cc(C)on1)S(=O)(=O)c1ccc(Cl)cc1 | -3
CN(C)S(=O)(=O)Oc1cccc(C(=O)Nc2ccc([N+](=O)[O-])cc2)c1 | 7
N/C(=N\OC(=O)CSc1ccccc1)c1cccc([N+](=O)[O-])c1 | 7
CCCN1C(=O)c2ccc(C(=O)NCc3ccco3)cc2C1=O | -43
COc1cc2c(cc1NC(=O)Nc1ccccc1)oc1ccccc12 | -7
c1cncc(C(c2nnnn2C2CCCC2)N2CCN(Cc3ccc4c(c3)OCO4)CC2)c1 (configuration not stated) | 119
COc1ccc(C2CC(=O)N(CCCN(C)CCc3ccc(OC)c(OC)c3)C2)cc1 (configuration not stated) | -7
Cn1cnnc1SCC(=O)Nc1ccc2nc(SCc3ccccc3F)sc2c1 | 3
CC[n+]1c(/C=C/C=C/N(C(C)=O)c2ccccc2)sc2ccccc21 | 203*
O=C(NCc1ccccc1C(F)(F)F)C12CN(Cc3ccccc3)CC1C(c1ccc([N+](=O)[O-])cc1)=NO2 (configuration not stated) | -5
S=c1[nH]nc(-c2ccc3ccccc3n2)n1Cc1ccccc1 | -7
CCc1cc2c(SCC(=O)c3ccc(Cl)s3)ncnc2s1 | -7
COc1cccc(N(CC(=O)Nc2ccc3c(c2)OCO3)S(=O)(=O)c2ccccc2)c1 | 0
O=C(CSc1ccc(Cl)cc1)Nc1ccc(-c2nc3ccccc3[nH]2)cc1 | -2
Cc1cccc(NC(=O)CSc2nc3ccccc3o2)c1 | -4
S=c1[nH]nc(-c2ccccn2)n1/N=C/c1cccc2ccccc12 | -7
Cc1ccc(-c2nnn(CC(=O)N(CC3CCCO3)C(C(=O)NC3CCCC3)c3ccc(F)cc3)n2)o1 (configuration not stated) | 500*
CN(CC(=O)N1CCN(c2ccc(F)cc2)CC1)S(=O)(=O)c1ccc(F)cc1 | 79*
COc1ccc(C(=O)/C=C/c2ccc(OC(=O)c3cc(OC)c(OC)c(OC)c3)cc2)cc1 | 8
CC(OC(=O)c1cc2sccc2n1C)C(=O)NCc1ccc(F)cc1 (configuration not stated) | -8
CCCCC(=O)Nc1nc2ccc(C(=O)OC)cc2s1 | 0
Cc1cc(C)nc(SCc2ccc(C(=O)N/N=C/c3ccccn3)cc2)n1 | 0
CN1C(=O)NC(c2ccc(O)cc2)C2=C1CN(c1cccc3ccccc13)C2=O (configuration not stated) | -9
Cc1ccc2c(C)c(C(=O)Nc3c(C)n(C)n(-c4ccccc4)c3=O)oc2c1C | -2

Source: PubChem (Columbia University Molecular Screening Center)
